Assay outcomes (PubChem)
Arrestin-AP2 inh = human beta-arrestin and AP2 interaction inhibition; AID 504490; actives 0.31% (n = 340,000); FITC-arrestin peptide / GST-AP2 beads, flow cytometry; AP2 beta2 appendage carries R879A mutation; inhibition, % at 10 µM;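 active = inhibition above a set limit, near 3 SD of compounds lacking own fluorescence, cut at about 54% in these data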;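 note: plate controls were DMSO wells for no effect and 5 µM unlabelled arrestin peptide for full effect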
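System: GST-tagged AP2 beta2-adaptin appendage (R879A) on 4 µm glutathione beads / Reagent: FITC-arrestin peptide, 50 nM / Detection: HyperCyt-sampled flow cytometry, FL1 channel, ex 488/em 535 nm / Timing: 12 min plus 1 h, RT / Buffer or medium: PBS plus Tween 20 (0.05%) and BSA (0.1%)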
NRP1-CendR mod = alters CendR peptide binding to human NRP-1. O14786. FAM-RPARPAR peptide binding to NRP-1, fluorescence polarization. inhibition, % at 25 µM. actives 0.85% (n = 360,000);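 active = inhibition or corrected inhibition above about 18%, plus a signal ratio from 0.5 to 1.5, limit read from the data, passing the limit was not always enough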
Granule exo inh = blocks lytic granule exocytosis; TALL-104 LAMP-1 surface exposure, flow cytometry; cells stimulated with thapsigargin and PMA; inhibition, % at 10 µM; actives 0.66% (n = 360,000);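 active = inhibition above about 55%, limit read from the data; inconclusive = no clear call, values can overlap the other calls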
ABCB6 inh MLPCN = blocks the human ABCB6 transporter; actives 0.19% (n = 360,000); K562-ABCB6 porphyrin accumulation, flow cytometry, 1 h; active compounds read low; fluorescence ratio to DMSO, % at 10 µM;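 active = fluorescence ratio to DMSO below 75%, the collection mean minus 3 SD; inconclusive = too few cells collected in the well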;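 note: signal is porphyrin accumulated inside mitochondria; 100% equals median channel fluorescence of DMSO control wells; lower ratio means ABCB6 inhibition with less porphyrin fluorescence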
Target sequence (Q9NP58 whole entry, looked up): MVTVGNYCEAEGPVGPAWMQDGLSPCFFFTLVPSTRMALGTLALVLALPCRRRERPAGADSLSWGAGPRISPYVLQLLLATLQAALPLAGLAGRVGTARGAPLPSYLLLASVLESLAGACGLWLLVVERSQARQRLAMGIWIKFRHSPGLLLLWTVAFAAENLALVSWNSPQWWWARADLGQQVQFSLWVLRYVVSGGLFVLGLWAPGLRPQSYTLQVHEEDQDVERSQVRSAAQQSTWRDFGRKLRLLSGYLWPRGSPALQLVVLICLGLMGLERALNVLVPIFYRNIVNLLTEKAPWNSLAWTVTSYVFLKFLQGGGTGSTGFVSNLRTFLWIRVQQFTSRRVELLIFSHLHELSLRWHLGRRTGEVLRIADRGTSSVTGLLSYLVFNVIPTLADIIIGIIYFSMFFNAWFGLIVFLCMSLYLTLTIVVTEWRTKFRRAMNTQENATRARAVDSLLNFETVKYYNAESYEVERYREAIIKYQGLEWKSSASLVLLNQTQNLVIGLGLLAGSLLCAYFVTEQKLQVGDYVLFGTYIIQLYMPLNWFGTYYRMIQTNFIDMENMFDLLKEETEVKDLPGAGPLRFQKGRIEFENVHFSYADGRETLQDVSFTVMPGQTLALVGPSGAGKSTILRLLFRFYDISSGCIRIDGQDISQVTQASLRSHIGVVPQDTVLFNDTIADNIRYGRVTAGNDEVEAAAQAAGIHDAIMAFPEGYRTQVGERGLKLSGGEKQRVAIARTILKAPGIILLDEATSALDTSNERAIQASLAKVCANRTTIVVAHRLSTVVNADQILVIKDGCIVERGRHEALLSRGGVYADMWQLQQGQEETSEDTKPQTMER
Myeloid diff 2 = promotes myeloid progenitor differentiation; ER-HoxA9 myeloid progenitors, lysozyme-GFP differentiation, flow cytometry; calls only at 10 µM; actives 1% (n = 360,000); AID 624256;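 active = normalized GFP-positive differentiation at or above the plate's own cutoff, the solvent-only control mean plus 3 SD; inconclusive = no clear call, values can overlap the other calls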;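 note: cells exposed to compound for four days before flow analysis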
ATG4B inhibitor = inhibitors of human ATG4B cysteine protease; AID 504462; actives 0.51% (n = 340,000); Q9Y4P1; inhibition, % at 8.33 µM; ATG4B cleavage of LC3-PLA2, NBD-HPC fluorescence, 1 h; in the data active = inhibition above about 40%
Starred values were filed as active, the others as inactive; i = inactive; ? = inconclusive; / = no result shown; + = active, no number; ! = not confirmed by another sample. Hits are enriched below; roughly 3.3% of the tested compounds scored in any of these assays.

SMILES	Arrestin-AP2 inh	NRP1-CendR mod	Granule exo inh	ABCB6 inh MLPCN	Myeloid diff 2	ATG4B inhibitor
Oc1ccc(C[C@H]2CN([C@@H](Cc3ccc(O)cc3)CN3CCC[C@@H]3CN3C(=S)NC[C@@H]3Cc3ccccc3)C(=S)N2CCc2ccccc2)cc1	/	5.0	34.2	100.0	i	/
O=C(O)CCSc1nnc(COc2ccc(Cl)cc2)n1-c1ccccc1	-12.5	8.8	4.6	96.0	i	-1.8
CNc1ccc2c3c(cccc13)C(=O)N(C)C2=O	7.9	143.2	14.7	114.0	+	-166.8
COc1ccc2[nH]c(C(=O)NCc3ccc4c(c3)OCO4)cc2c1	2.2	-7.2	3.2	97.0	i	-8.8
O=C(CCCN1CCN(c2ccccc2)CC1)c1ccc(F)cc1	/	1.4	-0.1	101.0	i	/
O=C(Nc1cccc(Cl)c1)N(CCN1CCOCC1)Cc1cccc(Cl)c1	-12.1	4.9	-2.8	100.0	i	-11.3
Cc1cc([N+](=O)[O-])ccc1NC(=O)CN1C2CCC1CC(NC(=O)NC13CC4CC(CC(C4)C1)C3)C2 (stereo unspecified)	11.8	5.4	3.9	90.0	+	-3.4
COC(=O)/C=C/c1ccccc1S(=O)(=O)N(Cc1ccccc1)Cc1ccco1	4.1	16.7*	6.0	102.0	?	0.5
Cc1ccn2c(-c3csc(NCc4ccccc4)n3)c(C)nc2c1	-2.8	25.4*	25.3	112.0	i	11.3
Nc1nc(CCl)nc(Nc2ccc3ccccc3c2)n1	1.9	-2.7	39.9	96.0	?	-0.6
Cc1ccc(S(=O)(=O)SC/C=C/CSS(=O)(=O)c2ccc(C)cc2)cc1	-17.4	5.3	77.6*	94.0	i	-5.1
CCN(CC)S(=O)(=O)c1ccc(S(=O)(=O)Nc2c(C)nn(C)c2C)cc1	-7.7	-4.8	-0.3	93.0	i	-2.6
COc1ccc(-n2nc(C(=O)NCC(=O)NC(C)C)c3ccccc3c2=O)cc1	4.7	14.8	-3.7	108.0	+	8.0
Cc1ccsc1C(=O)N1CCCC(CO)(Cc2ccccc2F)C1 (stereo unspecified)	-17.5	20.9*	-1.5	96.0	i	4.3
O=C(COC(=O)c1ccccc1NCCO)Nc1cccc(S(=O)(=O)NC2=NCCCCC2)c1	35.8	-1.8	0.7	91.0	i	-4.9
O=C(NC(c1ccccc1)c1ccccc1)c1ccc(CO)cc1	-2.8	3.7	6.4	99.0	i	-4.8
Cc1ccc2c(c1)c1nnc(SCC(=O)N3CCCc4ccccc43)nc1n2CC(=O)O	-1.6	23.7*	5.8	100.0	i	-0.5
O=C(Nc1ccc(Cc2ccncc2)cc1)c1ccc(Cl)c([N+](=O)[O-])c1	4.2	5.4	-0.1	94.0	i	-0.3
Cc1c(Br)c(O)c(Br)c(O)c1/C=N/n1c(-c2ccccc2)n[nH]c1=S	35.1	-55.5	-0.7	92.0	i	68.5*
Cc1ccc(C(=O)/C=C/c2ccc(Br)cc2)o1	16.5	-8.5	0.5	100.0	+	-9.4
COc1ccc(C2=Nn3c(nnc3C3CCCCC3)SC2)cc1OC	-3.3	-0.7	3.8	100.0	+	12.3
O=C1c2cccc([N+](=O)[O-])c2C(=O)N1CCO	-8.9	1.7	3.5	404.0	+	-4.2
COC(=O)Cc1ccc(NC(=S)NC2CC2)cc1	10.9	-3.3	-4.4	91.0	+	-14.4
CCn1nc(C)c(CN2CCCC(CNS(=O)(=O)c3ccc(OC)cc3)C2)c1C (stereo unspecified)	1.7	1.4	-3.5	96.0	i	7.2
O=C(COC(=O)Cc1n[nH]c(=O)c2ccccc12)Nc1c(Br)cc([N+](=O)[O-])cc1Br	-21.6	24.1*	1.1	96.0	i	2.6
SMILES	Arrestin-AP2 inh	NRP1-CendR mod	Granule exo inh	ABCB6 inh MLPCN	Myeloid diff 2	ATG4B inhibitor
c1ccc(CN2CCN(c3cnc4ccccc4n3)CC2)cc1	5.5	8.6	-9.7	94.0	i	-4.5
COc1ccccc1[C@H]1C(c2cccc(C)c2)=NN(c2ccccc2)[C@@H]1CO	20.1	-40.0	-2.9	103.0	+	1.8
COc1cc(/C=C2\COC/C(=C\c3ccc(O)c(OC)c3)C2=O)ccc1O	49.1	-2.3	64.4*	100.0	?	1.5
N#Cc1ccc(N=c2ssnc2Cl)cc1	-10.7	-2.9	99.3*!	106.0	i	-4.5
O=c1cc2c(=O)oc3cc(O)c(O)oc3c2c(O)c1O	26.9	-13.8	-9.8	98.0	i	2.6
CCOc1ccc(CNC(=O)CCc2cn(Cc3ccccc3)c3ccccc23)cc1	-4.0	4.8	-2.7	103.0	i	-1.5
COc1ccc(-n2c(O)c(/C=N/NS(=O)(=O)c3ccc(C)cc3)c3ccccc3c2=O)cc1OC	-1.1	-196.9	-0.7	340.0	?	0.4
Cc1cn([C@H]2C[C@H](O)[C@@H](CCC(=O)NCCc3ccc4ccccc4c3)O2)c(=O)[nH]c1=O	/	22.0*	-3.8	97.0	i	/
O=C(CCCSc1nc2ccccc2[nH]1)NCc1ccccc1	-4.5	-7.1	9.2	101.0	i	-9.5
NNC(=O)c1ccc(Cn2cc(Br)cn2)o1	17.3	2.1	9.8	97.0	i	-6.3
Cc1cc(C(=O)N2CCCC(N3CCN(c4cccc(Cl)c4)CC3)C2)nn1C (stereo unspecified)	-2.4	29.9*	-4.7	92.0	i	10.3
Cc1ccc(C(=O)COC(=O)CN2C(=O)C3C4CCC(C4)C3C2=O)cc1[N+](=O)[O-] (stereo unspecified)	17.5	5.8	-0.3	94.0	i	-0.9
COc1ccc(C2=NN(C(=O)CSc3nc4ncc(Cl)cc4[nH]3)C(c3ccco3)C2)cc1 (stereo unspecified)	-21.8	-20.0	-3.1	98.0	i	12.2
CCc1cccc(CC)c1NC(=S)Nc1ccccc1	3.5	20.2*	-2.9	96.0	i	-9.7
O=C(CN1CCN(c2ccc(F)cc2)CC1)c1ccc(O)cc1O	23.0	-9.6	-1.4	82.0	+	-2.9
CCCNC(=O)c1ccc(N2CCC3(CC2)CC(c2ccccc2)=NO3)c(NC(=O)c2ccccc2)c1	22.0	9.0	-2.9	81.0	+	-1.6
Cc1ccccc1Nc1nc(NCc2ccco2)c2ccccc2n1	-24.5	-0.7	82.0*	98.0	i	5.7
O=C(O)c1ccc(O)c(O)c1	8.0	5.4	5.3	101.0	i	-20.6
COCC(=O)N(C)C[C@H]1N[C@@](Cc2ccccc2)(C(=O)OC)[C@H]2C(=O)N(Cc3ccccc3)C(=O)[C@@H]12	20.5	5.0	-1.3	97.0	i	-9.9
COCCC1CCCCN1C(=O)c1cccc(OC2CCN(S(C)(=O)=O)CC2)c1 (stereo unspecified)	-1.4	-0.3	10.5	94.0	i	3.4
CCN(CC)CCn1c(=O)n(-c2ccc(Cl)cc2)c(=O)c2c3c(sc21)CN(C)CC3	6.1	11.2	-0.1	102.0	+	-11.0
Nc1c(C(=O)C2CC2)sc2nc(-c3cccs3)cc(C(F)(F)F)c12	17.8	133.6	1.0	i	+	-13.3
